Legend:
[1] = organism: Rattus norvegicus; experiment: In vitro ability to relax phenylephrine contracted rat aorta rings; type: functional
[2] = In vitro membrane potential on murine beta-TC3 cells; NA= not active; type: functional, Mus musculus
[3] = tested on: Beta-TC6; experiment: Percent efficacy of compound for the in vitro inhibition of insulin release from murine beta-TC6 cells; type: functional, Mus musculus
In short: (§1)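 βTC6 cells washed twice in NN buffer (pH-buffered Krebs-type saline with HEPES) plus 0.1% BSA, preincubated 60 min, then incubated 3 h with 22 mM glucose, 0.1 mM IBMX and serial compound dilutions. Supernatant insulin measured by competition ELISA against rat insulin standards with peroxidase-labelled insulin and TMB read-out. EC50 (potency) and percentage inhibition (efficacy) derived from curves; at least two experiments.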

[4] = tested on: Beta-TC6; experiment: In vitro inhibition of insulin release from murine beta-TC6 cells; type: functional, cell-based; settings: Mus musculus; in short: as §1
[5] = In vitro membrane potential on murine beta-TC3 cells; type: functional; settings: Mus musculus
[6] = organism: Rattus norvegicus; experiment: Concentration required for the inhibition of insulin release from rat islets; type: functional
In short: (§2)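 Rat islets isolated by collagenase digestion and Ficoll gradient (40–13%), cultured overnight in RPMI/10% FCS/11 mM glucose, then 10 islets per well overnight in DMEM/10% FCS/3 mM glucose. Tested as for βTC6: NN buffer with 0.1% BSA, 3 h with 22 mM glucose and compound dilutions, no IBMX; insulin by competition ELISA.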

[7] = In vitro membrane potential on murine betaTC3 cells; NA=not active; type: functional, Mus musculus
[8] = organism: Rattus norvegicus; experiment: Compound was evaluated for the inhibition of insulin release from rat islets; type: functional; in short: as §2

SMILES | IC50 [1] | IC50 [2] | Efficacy [3] | IC50 [4] | IC50 [5] | IC50 [6] | IC50 [7] | IC50 [8]
CCC(C)(C)/N=C(\NC#N)Nc1cccnc1 | 0.25 µM |  |  |  |  |  |  | 
CCC(C)(C)/N=C(\NC#N)Nc1cc(C(F)(F)F)cc(C(F)(F)F)c1 | 0.9 µM | Not Active |  |  |  |  |  | 
COc1cc(N/C(=N/CCC(C)C)NC#N)cc(C(F)(F)F)c1 | 79 µM |  | 79% | 3.9 µM | 13 µM | 4.8 µM |  | 
CCC(C)(C)/N=C(\NC#N)Nc1cc(Cl)cc(Cl)c1 | 0.3 µM |  | 57% | 2.3 µM |  |  | Not Active | 
CCC/N=C(\NC#N)Nc1cc(C(F)(F)F)cc(C(F)(F)F)c1 | 12.4 µM |  | 58% | 5 µM | 0.9 µM |  |  | 
CC(/N=C(\NC#N)Nc1cc(Cl)cc(Cl)c1)C(C)(C)C (configuration not stated) | 0.5 µM |  | 86% | 26.7 µM | 19 µM | 2.2 µM |  | 
CCC/N=C(\NC#N)Nc1cc(Cl)cc(Cl)c1 | 31 µM |  | 50% | 3.7 µM | 36 µM |  |  | 
CC(/N=C(\NC#N)Nc1cc(C(F)(F)F)cc(C(F)(F)F)c1)C(C)(C)C (configuration not stated) | 8.7 µM | Not Active | 78% | 4.6 µM |  |  |  | 
CC(C)CC/N=C(\NC#N)Nc1cc(C(F)(F)F)cc(C(F)(F)F)c1 | 5.6 µM |  | 77% | 2 µM | 0.5 µM |  |  | 
CC(C)CC/N=C(\NC#N)Nc1cc(Cl)cc(Cl)c1 | 18.7 µM |  | 72% | 0.7 µM | 4 µM |  |  | 
CC(/N=C(\NC#N)Nc1cccc(C(F)(F)F)c1)C(C)(C)C (configuration not stated) | 88 µM |  | 29% | > 100 µM | > 100 µM |  |  | 
CC1=Nc2ccc(Cl)cc2S(=O)(=O)N1 [DIAZOXIDE] | 11.5 µM |  | 23% | 22.4 µM | 77.4 µM |  |  | 6.1 µM
CC(N/C(=N\C#N)Nc1ccncc1)C(C)(C)C (configuration not stated) [PINACIDIL ANHYDROUS] | 1.5 µM |  |  |  |  |  |  | 

Source: ChEMBL document CHEMBL1134126, “Phenylcyanoguanidines as inhibitors of glucose-induced insulin secretion from beta cells” (Bioorg Med Chem Lett, 2001)
